We go through nine molecules from ChEMBL document CHEMBL2069294, “Synthesis and evaluation of hybrid drugs for a potential HIV/AIDS-malaria combination therapy” (Bioorg Med Chem, 2012).

pIC50: −log10 of the molar value. The source made the active and inactive calls. The calls are words filed in the database; no cut-off is given here.

Experiment [1] has as its system Plasmodium falciparum. Nature of the experiment: Antiplasmodial activity against drug resistant Plasmodium falciparum Dd2 ring stage cells assessed as reduction parasitemia by Malstat assay. The experiment is classed as functional, organism-based.
Experiment [2] in a line: Selectivity index, ratio of CC50 for human HeLa cells to IC50 for Plasmodium falciparum Dd2 ring stage cells. It counts as functional. The method, boiled down:
(§1)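 Ratio of HeLa MTT CC50 to Malstat IC50 against the stated P. falciparum strain (ring-stage, triplicate, 1% parasitemia).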

The test system of experiment [3] is Plasmodium falciparum. Nature of the experiment: Antiplasmodial activity against Plasmodium falciparum 3D7 ring stage cells assessed as reduction parasitemia by Malstat assay. The conditions noted are these: for pIC50: Plasmodium falciparum, 3D7, read-out: IC50. It counts as functional, organism-based.
The test system of experiment [4] is HeLa. The experiment is described as follows: Cytotoxicity against human HeLa cells by MTT assay. It counts as cell-based. The method, boiled down: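 MTT reduction assay on HeLa cells (DMEM, 10% heat-inactivated FCS) with serial dilutions; CC50 taken as concentration giving 50% growth inhibition, ± SEM.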
Experiment [5] in a line: Selectivity index, ratio of CC50 for human HeLa cells to IC50 for VSV-G pseudotyped HIV1 lentiviral particles. The experiment is classed as functional. The method, boiled down:
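Ratio of HeLa MTT CC50 to IC50 in the 48 h VSV-G-pseudotyped HIV-1 reporter assay in HeLa cells.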

Experiment [6] is described as follows: Selectivity index, ratio of CC50 for human HeLa cells to IC50 for Plasmodium falciparum 3D7 ring stage cells. The experiment is classed as functional. In short, it runs like this:
as §1

The subject of experiment [7] is Human immunodeficiency virus 1. Nature of the experiment: Antiviral activity against VSV-G pseudotyped HIV1 lentiviral particles infected in human HeLa cells incubated for 48 hrs by spectrofluorometry. It counts as functional, organism-based. The conditions noted are these: for pIC50: Human immunodeficiency virus 1, HeLa, 48 h, read-out: IC50; for IC50: hela.
Experiment [8] concerns Plasmodium falciparum. The experiment is described as follows: Antiplasmodial activity against Plasmodium falciparum NF54 assessed as reduction in stage IV and V gametocyte formation at IC50 level incubated for 48 hrs measured 7 days post compound wash by Giemsa staining. The experiment is classed as functional, organism-based.

In general, pIC50 refers to the IC50 on a negative log10 scale, so that one unit is a factor of ten. With `Cc1cn([C@H]2C[C@H](n3cc(CO[C@H]4O[C@@H]5O[C@@]6(C)CC[C@H]7[C@H](C)CC[C@@H]([C@H]4C)[C@@]57OO6)nn3)[C@@H](CO)O2)c(=O)[nH]c1=O`, the negative-log IC50 (pIC50) was 7.00 in experiment [1], 6.57 in experiment [3], under 4.00 in experiment [4] and 4.95 in experiment [7]. The “Ratio CC50/IC50” value is over 1000 in experiment [2], over 9 in experiment [5] and over 370.4 in experiment [6].

In the case of `Cc1cn([C@H]2C[C@H](N=[N+]=[N-])[C@@H](CO)O2)c(=O)n(CCNc2ccnc3cc(Cl)ccc23)c1=O`, the negative logarithm of the IC50 (pIC50) in experiment [1] was 6.19; in experiment [3], 6.34; in experiment [4] it was under 4.00; in experiment [7], 5.15. Also, the “Ratio CC50/IC50” value in experiment [2] is listed as over 153.8; in experiment [5], over 14; in experiment [6], over 217.4.

For the molecule `C[C@H]1[C@@H](O)O[C@@H]2O[C@@]3(C)CC[C@H]4[C@H](C)CC[C@@H]1[C@@]24OO3` [ARTENIMOL], the pIC50 in experiment [1] is 8.00; in experiment [3], 7.52; in experiment [4], under 4.00. Moreover, in experiment [6], the “Ratio CC50/IC50” value was over 3333.3. The inhibition result in experiment [8] was “Active”. For the same molecule, in experiment [7], the IC50 result is listed as “Not Active”.

Regarding `Cc1nnc(C(=O)NC(C)(C)c2nc(C(=O)NCc3ccc(F)cc3)c(O)c(=O)n2C)o1` [RALTEGRAVIR], in experiment [3], the IC50 entry is given as “Not Active”. Besides, the pIC50 in experiment [4] is under 4.00; in experiment [7], 8.00. Also, in experiment [5], the “Ratio CC50/IC50” value was over 10000.

As to `Cc1cn([C@H]2C[C@H](N=[N+]=[N-])[C@@H](CO)O2)c(=O)n(Cc2cccc(Nc3ccnc4cc(Cl)ccc34)c2)c1=O`, the pIC50 is 6.66 in experiment [1], 6.80 in experiment [3], under 4.00 in experiment [4] and 5.75 in experiment [7]. In addition, the “Ratio CC50/IC50” value in experiment [2] is over 454.5; in experiment [5], over 56.8; in experiment [6], over 625.

As to `Cc1cn([C@H]2C[C@H](NC(=O)NCCCCCNc3ccnc4cc(Cl)ccc34)[C@@H](CO[Si](c3ccccc3)(c3ccccc3)C(C)(C)C)O2)c(=O)[nH]c1=O`, the negative-log IC50 (pIC50) in experiment [1] is 7.10; in experiment [3] it was 6.24; in experiment [4] it was 4.44; in experiment [7], 5.10. Further, the entries for the “Ratio CC50/IC50” value in experiment [2], in experiment [5] and in experiment [6] were 451.6, 4.6 and 62.3, respectively.

As for `Cc1cn([C@H]2C[C@H](NC(=O)C(=O)NCCCCCNc3ccnc4cc(Cl)ccc34)[C@@H](CO[Si](c3ccccc3)(c3ccccc3)C(C)(C)C)O2)c(=O)[nH]c1=O`, the pIC50 in experiment [1] was 7.10; in experiment [3], 6.42; in experiment [4] it was 4.54; in experiment [7], 6.05. Further, the “Ratio CC50/IC50” value was determined as 358.1 in experiment [2], 31.8 in experiment [5] and 75.4 in experiment [6].

As for `Cc1cn([C@H]2C[C@H](NC(=O)CC3CCC4(CC3)OOC3(OO4)C4CC5CC(C4)CC3C5)[C@@H](CO[Si](c3ccccc3)(c3ccccc3)C(C)(C)C)O2)c(=O)[nH]c1=O` (some centres not stated), the pIC50 is 6.72 in experiment [1], 6.57 in experiment [3] and under 4.00 in experiment [4]. Moreover, the “Ratio CC50/IC50” value is over 526.3 in experiment [2] and over 370.4 in experiment [6]. In addition, the IC50 result in experiment [7] is given as “Not Active”.

With `COc1cc(NC(C)CCCN)c2ncccc2c1` (configuration not stated), in experiment [8], the inhibition entry is “Active”.
